Results on 1 molecule are retold here after publication PMC9394215 (Journal for Immunotherapy of Cancer, 2022).

In general, IC50 refers to the concentration at which inhibition is half-maximal. Lower therefore signals greater potency. By inhibition is commonly meant the drop in the measured response relative to a control, in per cent.

Where only a bound is given, the exact number is not on record here.

The target of data set [1] is T1, NTPDase8 (Homo sapiens, UniProt Q5MY95).
T1 sequence (Q5MY95 1-495): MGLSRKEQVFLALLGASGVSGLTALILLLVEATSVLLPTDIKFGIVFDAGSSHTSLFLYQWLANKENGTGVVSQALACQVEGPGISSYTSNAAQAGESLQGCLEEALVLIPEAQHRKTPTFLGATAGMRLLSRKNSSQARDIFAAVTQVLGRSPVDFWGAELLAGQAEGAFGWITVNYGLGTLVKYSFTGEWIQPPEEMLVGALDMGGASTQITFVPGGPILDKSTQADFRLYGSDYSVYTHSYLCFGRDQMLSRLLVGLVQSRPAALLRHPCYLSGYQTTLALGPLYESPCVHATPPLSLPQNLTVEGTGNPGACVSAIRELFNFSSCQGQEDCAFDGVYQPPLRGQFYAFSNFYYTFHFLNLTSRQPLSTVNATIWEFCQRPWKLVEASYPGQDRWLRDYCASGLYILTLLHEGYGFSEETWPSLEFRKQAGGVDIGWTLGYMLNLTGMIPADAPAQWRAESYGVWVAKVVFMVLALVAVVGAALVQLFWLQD
The data set is described as follows: Malachite green assay, NTPDase8 in COS-7 cell membranes. Type of data set: biochemical. Summed up: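 Human NTPDase2, -3 or -8 was expressed in COS-7 membranes (ca. 100 ng protein, adjusted for 10–20% substrate conversion). Enzyme was preincubated 5 min at 37°C with test compound (50 µM single point, or 0.1–300 µM for curves). It was then incubated 15 min at 37°C with 100 µM ATP in HEPES/CaCl2/MgCl2, pH 7.4, ≤2% DMSO. Malachite green absorbance at 600 nm was corrected by a denatured-enzyme blank; n=3.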

Data set [2] has as its target T2, NPP4 (Homo sapiens, UniProt Q9Y6X5).
T2 sequence (Q9Y6X5 16-407 limits assumed): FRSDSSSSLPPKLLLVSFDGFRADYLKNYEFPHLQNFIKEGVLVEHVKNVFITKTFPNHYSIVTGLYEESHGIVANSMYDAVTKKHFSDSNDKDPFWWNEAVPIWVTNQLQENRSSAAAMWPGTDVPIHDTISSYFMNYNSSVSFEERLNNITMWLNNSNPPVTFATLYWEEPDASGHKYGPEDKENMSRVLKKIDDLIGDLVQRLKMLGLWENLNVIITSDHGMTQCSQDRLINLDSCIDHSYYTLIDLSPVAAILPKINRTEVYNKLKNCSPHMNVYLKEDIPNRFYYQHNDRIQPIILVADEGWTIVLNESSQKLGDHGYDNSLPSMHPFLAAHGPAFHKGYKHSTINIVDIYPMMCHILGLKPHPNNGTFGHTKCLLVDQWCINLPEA
The data set is described as follows: NPP4 assay. The format is biochemical. In outline:
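Purified soluble NPP4 (1200 ng, Sf9-expressed) was incubated with 50 µM test compound, 2% DMSO and 300 µM diadenosine tetraphosphate. Buffer: 10 mM HEPES, 2 mM CaCl2, 1 mM MgCl2, pH 8.0; 90 min at 37°C with shaking. The reaction was heat-stopped (90°C, 5 min) and chilled on ice. Product ATP was quantified by capillary electrophoresis.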

Data set [3] deals with melanoma (MaMel65) cells. The data set can be described thus: Extracellular eATP hydrolysis on live melanoma cells. The format is cell-based, human. Particulars: 1, 10, 100 µM, significant at 10 µM, 20 µM eATP.
The subject of data set [4] is ALK. As to conditions: ref 59 60; cited from earlier work.
For data set [5] the following is noted: ref 61 62; cited from earlier work.
For data set [6] the following is noted: stated without method or reference; cited from earlier work.

As for `Cc1cc(Nc2ncc(Cl)c(Nc3ccccc3S(=O)(=O)C(C)C)n2)c(OC(C)C)cc1C1CCNCC1` [ceritinib, Ceritinib], the IC50 is 20.3 ± 1.5 µM in data set [1] and above 50 µM in data set [2]. The inhibition at 50 µM in data set [2] (read-out: % inhibition at 50 µM) worked out at 15%. Also, in data set [3], the “inhibition of hydrolysis of eATP added to live cells” value is given as “concentration-dependent inhibition”. Further, the “IC50 value against ALK” value in data set [4] is on record as “subnanomolar range”. Besides, the brain permeation result in data set [5] is recorded as “some brain permeation”. The “pKb of the piperidine nitrogen” value in data set [6] is given as around 10.
